# Reference: ChEMBL document CHEMBL1127667, “Synthesis of benzo-fused benzodiazepines employed as probes of the agonist pharmacophore of benzodiazepine receptors” (J Med Chem, 1994)
# Assays:
# [1] = molecular target: GABA-A receptor; anion channel; assay: In vitro inhibitory concentration of compound against benzodiazepine receptor from rat cerebral cortex using [3H]- flunitrazepam was evaluated; type: tissue-based
# In short: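 Rat cerebral cortex membranes prepared in 50 mM Tris-citrate, pH 7.4, washed three times. About 0.1 mg protein incubated with [3H]flunitrazepam (~1 nM final) and NaCl at 0-4 °C for 60 min. Bound ligand collected by GF/B filtration. IC50 taken from at least six inhibitor concentrations. Mean ± SEM of at least three determinations.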
# [2] = molecular target: T1, GABA-A receptor; anion channel (Mus musculus) (UniProt Q8BHJ7+P26048+Q8QZW7+P50571+Q9R0Y8+P22723+A2AMW3+P62812+Q9JLF1+P26049+P22933+Q9D6F4+P63080+P27681+P16305); assay: In vivo activity against GABA-A benzodiazepine receptor in mice; type: functional, organism-based; set-up: unit not given here
# In short: (§1)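 Adult male NIH/Swiss mice, groups of three to eight, given graded ip doses in diluted Emulphor/saline (1:9). Muscle relaxation tested on a wire at 12 min. PTZ given at 15 min: 80 mg/kg to test anticonvulsant action, 40 mg/kg to test proconvulsant action.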
# [3] = molecular target: T1, GABA-A receptor; anion channel (Mus musculus); assay: In vivo activity of compound was evaluated against benzodiazepine receptor in mice; type: functional, organism-based; in short: as §1
# Mus musculus [4] = organism: Mus musculus; assay: Compound was tested for anticonvulsant effect in mice; type: functional
# In short: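 Male NIH/Swiss mice, 25-30 g, groups of three to eight, given graded ip doses in diluted Emulphor/saline (1:9) or vehicle. PTZ 80 mg/kg injected 15 min after dosing. Protection from PTZ-induced convulsions scored. ED50 derived from the dose-response.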
# Mus musculus [5] = organism: Mus musculus; assay: Compound was tested for myorelaxant effect in mice; type: functional
# In short: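 Male NIH/Swiss mice, 25-30 g, groups of three to eight, dosed ip with graded amounts in diluted Emulphor/saline (1:9) or vehicle. At 12 min, mice were hung by the forepaws on a 1.5-mm wire 60 cm above the bench. Three falls within 1 min counted as muscle relaxation. ED50 derived from the dose-response.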
Structure (SMILES),IC50 [1] [nM],other results
CN1C(=O)CN=C(c2ccccc2F)c2ccc3ccccc3c21,260,
O=C1CN=C(c2ccccc2)c2c(ccc3ccccc23)N1,> 1000,
Cc1cc(C)c2c(c1)C(c1ccccc1)=NCC(=O)N2,,Activity [2]: 792
O=C1CN=C(c2ccccc2)c2c(Cl)cccc2N1,320,Activity [3]: 0
CN1C(=O)CN=C(c2ccccc2)c2c1ccc1ccccc21,> 1000,
O=C1CN=C(c2ccccc2)c2ccc3ccccc3c2N1,> 1000,
CN1C(=O)CN=C(c2ccccc2)c2cc3ccccc3cc21,> 1000,
O=C1CN=C(c2ccccc2)c2cc3ccccc3cc2N1,400,
CN1C(=O)CN=C(c2ccccc2)c2cc(Cl)ccc21,,Activity [3]: 1.39
CN1C(=O)CN=C(c2ccccc2F)c2c1ccc1ccccc21,> 1000,
CN1C(=O)CN=C(c2ccccc2F)c2c(Cl)cccc21,150,Activity [3]: 0
CCOC(=O)c1ncc2[nH]c3ccc(OCc4ccccc4)cc3c2c1COC,5,
CN1C(=O)CN=C(c2ccccc2)c2cc(Cl)c(Cl)cc21,40,Activity [3]: Weak activity
Cc1cc2c(cc1C)C(c1ccccc1)=NCC(=O)N2,,Activity [2]: 132
CN1C(=O)CN=C(c2ccccc2)c2ccc3ccccc3c21,> 1000,
O=C1CN=C(c2ccccc2F)c2c(ccc3ccccc23)N1,> 1000,
Cc1cc2c(cc1Cl)NC(=O)CN=C2c1ccccc1F,14,Activity [3]: 0
O=C1CN=C(c2ccccc2F)c2cc(Cl)c(Cl)cc2N1,3.6,
O=C1CN=C(c2ccccc2F)c2cc3ccccc3cc2N1,> 1000,
O=C1CN=C(c2ccccc2)c2cc(-c3ccccc3)ccc2N1,,Activity [2]: 781
O=C1CN=C(c2ccccc2)c2cc(Cl)cc(Cl)c2N1,,Activity [2]: 8
O=C1CN=C(c2ccccc2F)c2ccc3ccccc3c2N1,120,
C=Cc1ccc2c(c1)C(c1ccccc1)=NCC(=O)N2,24,Activity [3]: Weak activity
CN1C(=O)CN=C(c2ccccc2F)c2cc3ccccc3cc21,55,ED50 (Mus musculus [4]): 15 mg/kg; ED50 (Mus musculus [5]): 15 mg/kg
Cc1cc([N+](=O)[O-])cc2c1NC(=O)CN=C2c1ccccc1,,Activity [2]: 8.12
